Results published in PMC3772774 (Molecular cancer therapeutics, 2013).
Values belong to the molecule of their own block, whether it stands above or below them.

How the values were obtained:
[1] = system: c-Myc activation; experiment: c-Myc activation sensor luciferase assay in SK-ST stable cells; format: cell-based, human; details: for fold by which IC50 for sensor signal inhibition is higher than that of NTZ: SK-ST cells, PD98059 2hrs, U0126 1hr, Atorvastatin 16hrs
[2] = system: SKBR3 cells; experiment: MTS cell toxicity assay in SKBR3 cells; format: cell-based, human
[3] = molecular target: full-length firefly luciferase (SK-FST cells) (Photinus pyralis, UniProt P08659); experiment: Full-length firefly luciferase control assay in SK-FST stable cells; format: cell-based; details: 16hrs treatment
Sequence of full-length firefly luciferase (SK-FST cells) (P08659 whole entry): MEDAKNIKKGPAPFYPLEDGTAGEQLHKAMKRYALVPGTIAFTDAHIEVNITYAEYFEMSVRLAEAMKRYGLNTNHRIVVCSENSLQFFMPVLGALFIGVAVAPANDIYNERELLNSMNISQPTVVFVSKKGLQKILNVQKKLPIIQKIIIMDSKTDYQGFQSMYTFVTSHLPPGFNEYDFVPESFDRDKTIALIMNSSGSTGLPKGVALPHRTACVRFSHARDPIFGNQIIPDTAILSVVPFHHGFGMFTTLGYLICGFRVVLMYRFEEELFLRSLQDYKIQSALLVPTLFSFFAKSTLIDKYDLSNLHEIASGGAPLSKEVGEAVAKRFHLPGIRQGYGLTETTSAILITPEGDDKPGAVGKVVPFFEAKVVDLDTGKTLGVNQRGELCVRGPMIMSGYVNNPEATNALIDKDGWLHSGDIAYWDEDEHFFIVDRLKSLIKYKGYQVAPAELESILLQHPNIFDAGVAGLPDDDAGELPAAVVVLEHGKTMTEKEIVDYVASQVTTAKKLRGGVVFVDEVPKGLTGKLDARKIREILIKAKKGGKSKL
Summary of the method: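 SKBR3 cells stably expressing full-length firefly luciferase on a single vector, selected with 3μg/ml puromycin, grown in McCoy's 5a with 10% FBS at 37°C, 5% CO2. Test compound was applied for 16hrs. D-Luciferin (45μg/ml in PBS, pH 7.0) was added to the medium and IVIS images were taken at 2-min intervals until peak. Photon output was normalized to total lysate protein; ≥3 repeats.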

[4] = system: c-Myc; experiment: c-Myc inhibition in different cancer cell lines; format: cell-based; details: read-out: IC50 for c-Myc inhibition, range over different cancer cell lines
Summary of the method: (§1)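 SKBR3 (McCoy's 5a), lymphoma (RPMI plus 3.96×10-4% 2-mercaptoethanol) and osteosarcoma 1325 (DMEM) cells, all with 10% FBS, at 37°C, 5% CO2, were exposed to test compound as in the sensor assay. Lysates (50μg protein) were immunoblotted for phospho-c-Myc (Thr58/Ser62) and c-Myc, with β-actin as loading control, then ECL and densitometry. IC50 came from a four-parameter nonlinear fit of fold-change against log concentration; ≥3 repeats.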

[5] = system: phospho c-Myc; experiment: Western blot of endogenous phospho c-Myc in osteosarcoma cells; format: cell-based; details: read-out: IC50 of inhibition of phospho c-Myc level
Summary of the method: as §1

[6] = system: phospho c-Myc; experiment: Western blot of endogenous phospho c-Myc in lymphoma cells; format: cell-based; details: read-out: IC50 of inhibition of phospho c-Myc level
Summary of the method: as §1

[7] = system: SK-ST xenografts; experiment: SK-ST breast cancer xenograft model in nude mice; format: in vivo
[8] = system: SK-FST xenografts; experiment: SK-FST breast cancer xenograft model in nude mice; format: in vivo; details: 200mg/kg gavage twice a day, about 18 days after implantation

fold by which IC50 for sensor signal inhibition is higher than that of NTZ [1]: about 50 fold
Structure (SMILES): CC(C)c1c(C(=O)Nc2ccccc2)c(-c2ccccc2)c(-c2ccc(F)cc2)n1CC[C@@H](O)C[C@@H](O)CC(=O)O [Atorvastatin]

Structure (SMILES): CC(=O)Oc1ccccc1C(=O)Nc1ncc([N+](=O)[O-])s1 [NTZ, nitazoxanide]
half-maximal lethal dose (LD50) [2]: about 1 μM
change of FL signal in SK-FST cells (direct effect on luciferase activity) [3]: no significant changes
IC50 ([1]; Homo sapiens, 16 h, read-out: IC50 for the sensor signal inhibition): ~100 nM
IC50 [4]: 10 to 500 nM
IC50 [5]: 12 nM
IC50 [6]: 440 nM
common side effects (diarrhea, vomiting, skin rash) ([7]; 200mg/kg gavage twice a day for 27 days): didn’t observe the common side effects
tumor growth by gross inspection and caliper measurements ([7]; 200mg/kg gavage twice a day, 27 days after implantation, P=0.00007 vs CMC): drastic inhibition of tumor growth
bioluminescent signal from SK-ST xenografts (c-Myc activation) ([7]; 200mg/kg gavage twice a day, vs CMC group): greatly inhibited
caspase-3 staining, average positive cells in each sample ([7]; tumor samples, 200mg/kg gavage twice a day, CMC group 5±2, P<0.03): 23±8 positive cells
endogenous phospho and c-Myc protein levels in tumor samples ([7]; western blot, NTZ vs CMC group): greatly reduced
bioluminescent signal of SK-FST xenografts [8]: sustained decrease of the signal

fold by which IC50 for sensor signal inhibition is higher than that of NTZ [1]: about 2000 fold
Structure (SMILES): COc1cccc(-c2cc(=O)c3ccccc3o2)c1N [PD98059]

fold by which IC50 for sensor signal inhibition is higher than that of NTZ [1]: ~500 fold
Structure (SMILES): N#CC(=C(/N)Sc1ccccc1N)/C(C#N)=C(/N)Sc1ccccc1N [U0126]
